ChEMBL document CHEMBL3414483, “New heterocyclic hybrids of pyrazole and its bioisosteres: design, synthesis and biological evaluation as dual acting antimalarial-antileishmanial agents” (Eur J Med Chem, 2015)
Converted amounts (≈) assume the structure as drawn. The source made the active and inactive calls. The calls are words filed in the database; no cut-off is given here.

Assays:
Leishmania aethiopica [1] = experiment: Antileishmanial activity against amastigote stage of Leishmania aethiopica after 72 hrs by resazurin staining-based fluorescence assay; format: functional, organism-based
Summary of the method: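 Axenic L. aethiopica amastigotes (50 µl of 2 × 10^7 cells/ml) exposed to serial dilutions at final 0.04–10 µg/ml for 72 h at 31 °C, humidified, 5% CO₂. Resazurin was added at 68 h and fluorescence read at 72 h (ex 530/em 590 nm). EC50 from sigmoidal dose–response fits, mean ± SD of triplicate experiments run in duplicate. Controls were medium alone and 1% DMSO.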

Leishmania aethiopica [2] = experiment: Antileishmanial activity against promastigote stage of Leishmania aethiopica after 24 hrs by alamar blue staining-based […]; format: functional, organism-based
Summary of the method: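 L. aethiopica promastigotes, 3 × 10^6 per well, given compounds from DMSO stocks in three-fold dilutions at 10 to 0.04 µg/ml (final DMSO ≤0.1%), in duplicate, at room temperature (21 ± 1 °C). Alamar blue (resazurin) was added after 24 h and absorbance read 48 h later at 540 and 630 nm. Negative control was parasites, medium and DMSO.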

Plasmodium berghei [3] = experiment: Antimalarial activity against Plasmodium berghei str. ANKA infected in Swiss albino mouse assessed as supression of parasitemia at 0.048 mmol/kg/day, po qd for 3 days by microscopic analysis relative to control; format: functional
Summary of the method: (§1)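 Four-day suppressive test. Mice were infected iv on day 0 with 0.2 ml of 2 × 10^7 P. berghei ANKA-parasitized erythrocytes from a donor mouse, diluted in saline. From 2 h post-infection they were dosed orally at 0.048 mmol/kg/day for days 0–3, five mice per group. The vehicle was 7% Tween and 3% ethanol in water. On day 4, Giemsa smears were scored over 5 fields of about 100 RBC each. Suppression was calculated relative to the vehicle group, taken as 100%.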

Plasmodium berghei [4] = experiment: Antimalarial activity against Plasmodium berghei str. ANKA infected in Swiss albino mouse assessed as parasitemia at 0.048 mmol/kg/day, po qd […] by microscopic analysis relative to control; format: functional; summary of the method: as §1
Plasmodium berghei [5] = experiment: Antimalarial activity against Plasmodium berghei str. ANKA infected in Swiss albino mouse assessed as survival at 0.048 mmol/kg/day, po qd for 3 days by microscopic analysis relative to control; format: functional
Summary of the method: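 P. berghei ANKA infected mice, 4-day suppressive test. Day 0: 0.2 ml of 2 x 10^7 parasitized erythrocytes given i.v. (donor blood, 20-30% parasitemia, diluted in saline). Oral dosing at 0.048 mmol/kg/day from 2 h post-infection, then days 1-3 at 24 h intervals. Vehicle 7% Tween, 3% ethanol in water. Five mice/group. Survival time recorded per mouse; mean compared with vehicle group.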

Mus musculus [6] = experiment: Toxicity in mouse assessed as change in weight at 25 to 300 mg/kg, po measured for 3 days; format: organism-based; set-up: dose 25-300 mg/kg, route oral; conditions: in vivo, 72 h
Summary of the method: (§2)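 Male mice (26-32 g), six per group, fasted overnight and weighed. Compounds given orally as suspension in 1% gum acacia at 25, 50, 100, 200 and 300 mg/kg/day; vehicle control at up to 1 ml/100 g. Mortality recorded after 24 h; weight and deaths followed over 3 days post-dosing.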

Mus musculus [7] = experiment: Toxicity in mouse up to 100 mg/kg administered via parenteral route; format: organism-based; set-up: dose 100 mg/kg; conditions: in vivo
Summary of the method: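 Groups of six mice received intraperitoneal doses of 10, 25, 50, 75 and 100 mg/kg, with propylene glycol as the vehicle control.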

Mus musculus [8] = experiment: Toxicity in mouse assessed as death at 25 to 300 mg/kg, po measured for 3 days; format: organism-based; set-up: dose 25-300 mg/kg, route oral; conditions: in vivo, 72 h; summary of the method: as §2
[9] = Toxicity in po dosed mouse; format: organism-based; conditions: in vivo; summary of the method: as §2
Plasmodium falciparum = experiment: Antiplasmodial activity against chloroquine-resistant Plasmodium falciparum RKL9 infected in human RBC assessed as effect on schizont maturation after 24 hrs by Geimsa staining-based assay; format: functional, organism-based; conditions: RKL9, 24 h
Summary of the method: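 P. falciparum RKL9 in continuous culture in human B(+) RBC, parasitemia adjusted to 1-1.5%, RPMI 1640 with 10% AB(+) serum. Two-fold serial dilutions, compounds in ethanol (final ≤0.5%), 24 h at 37 °C, duplicate wells. Schizonts per 100 asexual parasites counted on Giemsa smears; % schizont maturation inhibition = (1 − Nt/Nc) × 100.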

CC(=O)N(C1=NN(C(C)=O)C(c2cn(-c3ccc(C)cc3)nc2-c2ccc(C)cc2)S1)c1ccccc1 (stereo not drawn)
IC50 (Leishmania aethiopica [1]): 0.82 µg/mL (≈ 1.61 µM) | IC50 (Leishmania aethiopica [2]): 0.862 µg/mL (≈ 1.69 µM) | Activity (Plasmodium berghei [3]): 83.72% | Activity (Plasmodium berghei [4]): 14% | Survival (Plasmodium berghei [5]): 12.22 days

Cc1ccc(-c2nn(-c3ccc(Br)cc3)cc2C2CC(c3ccccc3)=NN2c2ccccc2)cc1 (stereo not drawn)
IC50 (Leishmania aethiopica [1]): 1.24 µg/mL (≈ 2.32 µM) | IC50 (Leishmania aethiopica [2]): 2.91 µg/mL (≈ 5.46 µM) | Activity (Plasmodium berghei [3]): 74.42% | Activity (Plasmodium berghei [4]): 22% | Survival (Plasmodium berghei [5]): 10.64 days

O=[N+]([O-])c1ccc(-c2nn(-c3ccc(Br)cc3)cc2/C=N/NC(=S)Nc2ccccc2)cc1
Activity (Mus musculus [6]): Non-toxic | IC50 (Leishmania aethiopica [1]): 0.21 µg/mL (≈ 0.403 µM) | IC50 (Leishmania aethiopica [2]): 0.0214 µg/mL (≈ 0.041 µM) | Activity (Mus musculus [7]): Non-toxic | Activity (Plasmodium berghei [3]): 94.19% | Activity (Mus musculus [8]): Non-toxic | MTD [9]: 300 mg/kg | IC50 (Plasmodium falciparum): 38.4 nM | Activity (Plasmodium berghei [4]): 5% | Survival (Plasmodium berghei [5]): 14.84 days

Cc1ccc(-c2nn(-c3ccc(C)cc3)cc2/C=N/N=C2/SCC(=O)N2c2ccccc2)cc1
IC50 (Leishmania aethiopica [1]): 0.58 µg/mL (≈ 1.25 µM) | IC50 (Leishmania aethiopica [2]): 0.882 µg/mL (≈ 1.89 µM) | Activity (Plasmodium berghei [3]): 88.37% | Activity (Plasmodium berghei [4]): 10% | Survival (Plasmodium berghei [5]): 10.64 days

CC(=O)N1N=C(c2ccccc2)CC1c1cn(-c2ccc(C)cc2)nc1-c1ccc(C)cc1 (stereo not drawn)
IC50 (Leishmania aethiopica [1]): 2.31 µg/mL (≈ 5.32 µM) | IC50 (Leishmania aethiopica [2]): 3.05 µg/mL (≈ 7.01 µM) | Activity (Plasmodium berghei [3]): 79.07% | Activity (Plasmodium berghei [4]): 18% | Survival (Plasmodium berghei [5]): 10.08 days

CCN(CC)CCCC(C)Nc1ccnc2cc(Cl)ccc12.O=P(O)(O)O.O=P(O)(O)O (stereo not drawn) [CHLOROQUINE PHOSPHATE]
Activity (Plasmodium berghei [3]): 100% | Activity (Plasmodium berghei [4]): 0% | Activity (Plasmodium berghei [5]): Active

CC(=O)N1N=C(c2ccccc2)CC1c1cn(-c2ccc(Br)cc2)nc1-c1ccc(C)cc1 (stereo not drawn)
Activity (Mus musculus [6]): Non-toxic | IC50 (Leishmania aethiopica [1]): 2.77 µg/mL (≈ 5.55 µM) | IC50 (Leishmania aethiopica [2]): 3.02 µg/mL (≈ 6.05 µM) | Activity (Mus musculus [7]): Non-toxic | Activity (Plasmodium berghei [3]): 96.51% | Activity (Mus musculus [8]): Non-toxic | MTD [9]: 300 mg/kg | IC50 (Plasmodium falciparum): 36.8 nM | Activity (Plasmodium berghei [4]): 3% | Survival (Plasmodium berghei [5]): 16.4 days

O=C1CS/C(=N/N=C/c2cn(-c3ccc(Br)cc3)nc2-c2ccc([N+](=O)[O-])cc2)N1c1ccccc1
Activity (Mus musculus [6]): Non-toxic | IC50 (Leishmania aethiopica [1]): 0.19 µg/mL (≈ 0.338 µM) | IC50 (Leishmania aethiopica [2]): 0.0224 µg/mL (≈ 0.0399 µM) | Activity (Mus musculus [7]): Non-toxic | Activity (Plasmodium berghei [3]): 97.67% | Activity (Mus musculus [8]): Non-toxic | MTD [9]: 300 mg/kg | IC50 (Plasmodium falciparum): 39.2 nM | Activity (Plasmodium berghei [4]): 2% | Survival (Plasmodium berghei [5]): 16.44 days

Cc1ccc(-n2cc(C=O)c(-c3ccc([N+](=O)[O-])cc3)n2)cc1
IC50 (Leishmania aethiopica [1]): 1.56 µg/mL (≈ 5.08 µM) | IC50 (Leishmania aethiopica [2]): 3.64 µg/mL (≈ 11.9 µM) | Activity (Plasmodium berghei [3]): 62.79% | Activity (Plasmodium berghei [4]): 32% | Survival (Plasmodium berghei [5]): 7.28 days

Cc1ccc(-c2nn(-c3ccc(C)cc3)cc2/C=C/C(=O)c2ccccc2)cc1
IC50 (Leishmania aethiopica [1]): 2.88 µg/mL (≈ 7.61 µM) | IC50 (Leishmania aethiopica [2]): 4 µg/mL (≈ 10.6 µM) | Activity (Plasmodium berghei [3]): 69.77% | Activity (Plasmodium berghei [4]): 26% | Survival (Plasmodium berghei [5]): 11.6 days

Cc1ccc(-c2nn(-c3ccc(Br)cc3)cc2C2CC(c3ccccc3)=NN2)cc1 (stereo not drawn)
IC50 (Leishmania aethiopica [1]): 1.88 µg/mL (≈ 4.11 µM) | IC50 (Leishmania aethiopica [2]): 2.01 µg/mL (≈ 4.4 µM) | Activity (Plasmodium berghei [3]): 67.44% | Activity (Plasmodium berghei [4]): 28% | Survival (Plasmodium berghei [5]): 7.88 days

Cc1ccc(-c2nn(-c3ccc(Br)cc3)cc2/C=C/C(=O)c2ccccc2)cc1
IC50 (Leishmania aethiopica [1]): 1.01 µg/mL (≈ 2.28 µM) | IC50 (Leishmania aethiopica [2]): 1.03 µg/mL (≈ 2.32 µM) | Activity (Plasmodium berghei [3]): 74.42% | Activity (Plasmodium berghei [4]): 22% | Survival (Plasmodium berghei [5]): 11.8 days

O=Cc1cn(-c2ccc(Br)cc2)nc1-c1ccc([N+](=O)[O-])cc1
IC50 (Leishmania aethiopica [1]): 2.03 µg/mL (≈ 5.45 µM) | IC50 (Leishmania aethiopica [2]): 4.84 µg/mL (≈ 13 µM) | Activity (Plasmodium berghei [3]): 59.3% | Activity (Plasmodium berghei [4]): 35% | Survival (Plasmodium berghei [5]): 8.71 days

CC(=O)N1N=C(c2ccccc2)CC1c1cn(-c2ccc(Br)cc2)nc1-c1ccc([N+](=O)[O-])cc1 (stereo not drawn)
IC50 (Leishmania aethiopica [1]): 0.89 µg/mL (≈ 1.68 µM) | IC50 (Leishmania aethiopica [2]): 1.09 µg/mL (≈ 2.05 µM) | Activity (Plasmodium berghei [3]): 69.77% | Activity (Plasmodium berghei [4]): 26% | Survival (Plasmodium berghei [5]): 6.62 days

Cc1ccc(-c2nn(-c3ccc(C)cc3)cc2/C=N/N=c2/scc(-c3ccc(Br)cc3)n2-c2ccccc2)cc1
Activity (Mus musculus [6]): Non-toxic | IC50 (Leishmania aethiopica [1]): 0.3 µg/mL (≈ 0.496 µM) | IC50 (Leishmania aethiopica [2]): 0.0311 µg/mL (≈ 0.0514 µM) | Activity (Mus musculus [7]): Non-toxic | Activity (Plasmodium berghei [3]): 97.67% | Activity (Mus musculus [8]): Non-toxic | MTD [9]: 300 mg/kg | IC50 (Plasmodium falciparum): 41.8 nM | Activity (Plasmodium berghei [4]): 2% | Survival (Plasmodium berghei [5]): 16.84 days
